This excerpt belongs to a sample that is enriched for hits.
INS promoter act: TRM-6 insulin promoter activation | TRM-6 cells (human fetal islet line), insulin promoter eGFP reporter, imaging; plate-scaled: unstimulated 0, stimulated control 100 | activation, % at 2 µM | hit rate 0.81% among 130,000;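 active = activation at 2 µM above a set limit, confirmed on inspection of the cell images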;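 note: share of cells whose green reporter signal exceeds an intensity cutoff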
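test system = TRM-6 insulin promoter–eGFP reporter cells | benchmarks = stimulated versus unstimulated wells as plate controls | read-out basis = percent cells above green-intensity threshold, converted to percent activation versus plate controls | detection = fixed-cell fluorescence microscopy, eGFP plus Hoechst | incubation = tamoxifen pre-incubation 15 h overnight, then compound exposure 48 h at 37 °C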
Of the large screens only hits and unclear results are named; the others gave an inactive call; [ ] = remark or other dose.

CCN1CCN(c2nc3ccccc3nc2C(C#N)C(=O)OC2CCCCC2)CC1 (centres undefined)	none
Cc1cc(C)n(-c2ccc(Cl)c(C(=O)Nc3ccc(-c4nnc5n4CCCCC5)cc3)n2)n1	none
Cc1cccc(-c2n[nH]c(=S)n2/N=C/c2ccc(C)s2)c1	none
COc1cc(NS(=O)(=O)c2ccc(Br)s2)cc(OC)c1	none
O=C(NCc1cccnc1)c1noc2c1CCCC2	none
COc1cccc(C(=O)NC(Cc2ccccc2)c2ccc3c(c2)OCCCO3)c1 (centres undefined)	none
CC(C)(C)c1ccc(OCCNC(=O)c2ncn[nH]2)cc1	none
O=C(O)C1Nc2c(O)cc(Cl)c([N+](=O)[O-])c2C2C=CCC12 (centres undefined)	none
CCOc1ccc(N(CC(=O)Nc2ccccc2C(=O)NCc2ccco2)S(C)(=O)=O)cc1	none
CCN(CC)c1ccc2cc(-c3nc(-c4ccc(OC)cc4)cs3)c(=O)oc2c1	INS promoter act 222.6[fluoresces]
CCOC(=O)c1cnc(SCc2cccc3ccccc23)nc1N	none
CC(=O)c1ccc(NC(=O)Nc2ccccc2)cc1	none
CCC1CCCCN1CCCNC(=O)c1ccc2c(=O)n(Cc3ccc(OC)cc3)c(=O)[nH]c2c1 (centres undefined)	none
CCN(CC)CCCN1C(=O)C(O)=C(C(C)=O)C1c1cccc(OC)c1 (centres undefined)	none
Cc1ccc(C(=O)NCc2ccco2)cc1S(=O)(=O)N1CCOCC1	none
CCOC(=O)C(NC(=O)CC)(N1CCc2ccccc2C1)C(F)(F)F (centres undefined)	none
Cc1ccc(S(=O)(=O)CC(C)N2CCN(C3CCCCC3)CC2)cc1 (centres undefined)	none
COc1ccc(N2C(=O)N(Cc3ccccc3F)c3ccccc3S2(=O)=O)cc1	none
S=C1NCCNC(=S)NCCOCCOCCN1	none
CC1CC(OCC(O)CN2CCN(Cc3ccccc3)CC2)CC(C)(C)C1 (centres undefined)	none
CCOC(=O)N1CCC(NC(=O)c2cn(-c3ccc(OC)cc3)c(=O)c3ccccc23)CC1	none
CC(NC(=O)c1ccc(-c2cc(C(F)(F)F)ccc2Cl)o1)c1ccccc1 (centres undefined)	none
CN1C=CC2=C(C#N)C(N)C(C#N)(C#N)[C@H](c3ccccc3)[C@H]2C1 (some centres undefined)	INS promoter act 300.0
Cc1cc(C2(c3ccc(O)c(C)c3)C(=O)Nc3ccccc32)ccc1O	INS promoter act 127
CCCS(=O)(=O)c1c(S(=O)(=O)CCC)c2c(C)cccn2c1C(N)=O	none
N#Cc1c(C(F)(F)F)cc(-c2ccccc2)nc1SCc1nc(N)nc(N2CCOCC2)n1	INS promoter act 251
CCOC(=O)c1ccc(S(=O)(=O)Nc2ccc3cn[nH]c3c2)cc1	none
CCC(C)(C(=O)NC1CCCC1)N(C)C(=O)Cc1c[nH]c2ccccc12 (centres undefined)	none
CN1CCC(=NNC(=O)CN(c2ccc(Oc3ccccc3)cc2)S(C)(=O)=O)CC1	INS promoter act 454
O=C1c2ccccc2C(=O)N1CCC(=O)N1CCc2ccccc21	none
O=C(O)CCC(=O)NNC(=O)c1ccc(Br)cc1	none
CCCC(=O)C1=C(O)C(C(=O)OC)C(C)(C)CC1=NC(C)C (centres undefined)	INS promoter act 480
Cc1ccc(C(=O)CCC(=O)Nc2cccc(C(F)(F)F)c2)cc1	none
Cc1ccc(NC(=O)CCC(=O)OCC(=O)c2ccc(-c3ccccc3)cc2)cc1	none
C[N+]1(CC(=O)OCCCc2ccccc2)CCCCC1	INS promoter act 350
Cc1cccc(-c2csc(N)c2C(=O)OC(C)C)c1	none
CN1CCN(C2=CC3=CC(=C(C#N)C#N)CCC3CC2)CC1 (centres undefined)	INS promoter act 640.7
O=C(CSc1ccc(-c2cccc([N+](=O)[O-])c2)nn1)NCc1ccccc1	INS promoter act 265.7
O=C(COc1ccc(/C=N/NS(=O)(=O)c2ccccc2)cc1)Nc1ccccc1	INS promoter act 285
c1ccc2c(c1)CCN(Cc1nnnn1Cc1ccc3c(c1)OCO3)C2	none
CCOc1ccc(NC(=O)Cn2c(=O)oc3ccccc32)cc1	none
O=C(CN(C1CCCCC1)C1CCCCC1)N1CCc2ccccc2C1	none
Cc1nc2c(C(=O)NCCC(C)C)c[nH]n2c(=O)c1Cc1ccccc1F	none
O=C(O[C@@H]1OC2COC(=O)c3cc(O)c(O)c(O)c3-c3c(cc(O)c(O)c3O)C(=O)O[C@@H]([C@H]1O)[C@@H]2O)c1cc(O)c(O)c(O)c1	none
Cc1nn(-c2nnc(NC3CCCCC3)nn2)c(C)c1Br	none
C/C(=N\n1cnnc1)c1ccccc1	none
Nc1c(Cl)nc(-c2ccccc2)nc1Cl	none
COc1ccc(NC2=CC(=O)N(C)C2=O)cc1	none
Cc1cc(C(=O)O)c(CSCc2cc(C(=O)O)oc2C)o1	none
O=C(Oc1ccccc1C(=O)Nc1ccccc1)c1ccccc1Br	none
CCOC(=O)c1ccccc1NC(=O)c1ccc(N(C)S(C)(=O)=O)cc1	none
O=C(CCN1CCN(S(=O)(=O)c2ccc(Br)cc2)CC1)Nc1ccccc1F	none
COc1ccccc1NC(=O)c1cc(Cl)ccc1NC(=O)c1ccco1	none
CCCS(=O)(=O)c1c(S(=O)(=O)CCC)c2cc(-c3ccncc3)ccn2c1C(=O)OC	INS promoter act 379
COc1cc(S(=O)(=O)n2nc(C)cc2C)c(OC)cc1Cl	none
CCCCNC(=O)CNC(=S)N(Cc1cc(OC)c(OC)c(OC)c1)C1CCCC1	none
O=C(Cc1c[nH]c2ccccc12)NCc1ccc(Cl)cc1Cl	none
COc1cc(-c2nc(S(=O)(=O)c3ccc(Cl)cc3)c(N3CCOCC3)o2)cc(OC)c1OC	none
CCc1nn(-c2ccccc2)c2c1-c1cc(OC)c(OC)cc1C1(N2)C(=O)Nc2ccccc21 (centres undefined)	none
COc1ccccc1-c1nc(S(=O)(=O)c2ccc(Cl)cc2)c(N(C)C)o1	INS promoter act 471
CCOc1cc2[nH]c(=O)n(CC3CCC(C(=O)NCCCOC)CC3)c(=O)c2cc1OCC (centres undefined)	INS promoter act 171.4
Cn1c(=O)c2c(ncn2CC(O)CNc2cccc(Cl)c2)n(C)c1=O (centres undefined)	none
O=C(CSc1ccc(-c2ccco2)nn1)Nc1ccccc1	none
CC(=O)c1c(C)[nH]c(C(=O)NCc2cccc(Cl)c2)c1C	none
COc1ccc(/C=C2\CC/C(=C\c3ccc(OC)cc3OC)C2=O)c(OC)c1	INS promoter act 526.7
CCOC(=O)N1CCN=C1SCc1ccc(C(F)(F)F)cc1	none
Cc1cccc(-n2c(SCc3ccc([N+](=O)[O-])cc3)nnc2-c2c[nH]c3ccccc23)c1	none
CN(C)C(=O)COc1ccc2cc(-c3ccccc3)c(=O)oc2c1	none
COc1ccc(Nc2nc(Nc3ccc(OC)cc3OC)nc(N3CCN(C)CC3)n2)c(OC)c1	INS promoter act 316.7
CCN(CC)S(=O)(=O)c1ccc(Cl)c(C(=O)OC)c1	none
CC1(C)COC(c2cccc(C3=NC(C)(C)CO3)n2)=N1	none
CCOc1ccc(-c2c(C)n([O-])c3c([n+]2=O)CCCCC3)cc1	none
C=CC(=O)NC(C)(C)CCN1CCOCC1	none
Cc1ccccc1NC(=O)c1cc(C(=O)c2cc(Cl)ccc2O)cn(-c2ccccc2C)c1=O	none
Cc1cc(C)n(-c2cc(C)c(C)cc2Br)n1	INS promoter act 132
Cc1ccc(S(=O)(=O)N2CCOCC2)cc1NC(=O)Cn1ccsc1=N	none
CC(=O)Oc1ccc2c(c1)cc(C)n2C	none
COCC(=O)N(c1ccccc1)C(C)C(=O)OC (centres undefined)	none
Cc1ccc(C)c(OC(=O)c2cncc(Br)c2)c1	none
O=C(CSc1nnc(-c2cccnc2)n1Cc1ccco1)NCc1ccc2c(c1)OCO2	INS promoter act 284.6
COC(=O)CCC(=O)NN1C(=O)c2ccccc2C1=O	none
